According to PMC4652583 (Organic letters, 2012):
Ends that are not written are not given here.

Assays:
Nedd8 E1 = conditions: ref [8]; cited from earlier work
myeloma and lymphoma = conditions: in clinical trials for myeloma and lymphoma; ref [9]; cited from earlier work
Ube1 [1] = biological target: T1, Ube1 (Homo sapiens, UniProt P22314); assay: ATP-PPi exchange kinetics catalyzed by Ube1; type: biochemical
T1 sequence (P22314 1-1058): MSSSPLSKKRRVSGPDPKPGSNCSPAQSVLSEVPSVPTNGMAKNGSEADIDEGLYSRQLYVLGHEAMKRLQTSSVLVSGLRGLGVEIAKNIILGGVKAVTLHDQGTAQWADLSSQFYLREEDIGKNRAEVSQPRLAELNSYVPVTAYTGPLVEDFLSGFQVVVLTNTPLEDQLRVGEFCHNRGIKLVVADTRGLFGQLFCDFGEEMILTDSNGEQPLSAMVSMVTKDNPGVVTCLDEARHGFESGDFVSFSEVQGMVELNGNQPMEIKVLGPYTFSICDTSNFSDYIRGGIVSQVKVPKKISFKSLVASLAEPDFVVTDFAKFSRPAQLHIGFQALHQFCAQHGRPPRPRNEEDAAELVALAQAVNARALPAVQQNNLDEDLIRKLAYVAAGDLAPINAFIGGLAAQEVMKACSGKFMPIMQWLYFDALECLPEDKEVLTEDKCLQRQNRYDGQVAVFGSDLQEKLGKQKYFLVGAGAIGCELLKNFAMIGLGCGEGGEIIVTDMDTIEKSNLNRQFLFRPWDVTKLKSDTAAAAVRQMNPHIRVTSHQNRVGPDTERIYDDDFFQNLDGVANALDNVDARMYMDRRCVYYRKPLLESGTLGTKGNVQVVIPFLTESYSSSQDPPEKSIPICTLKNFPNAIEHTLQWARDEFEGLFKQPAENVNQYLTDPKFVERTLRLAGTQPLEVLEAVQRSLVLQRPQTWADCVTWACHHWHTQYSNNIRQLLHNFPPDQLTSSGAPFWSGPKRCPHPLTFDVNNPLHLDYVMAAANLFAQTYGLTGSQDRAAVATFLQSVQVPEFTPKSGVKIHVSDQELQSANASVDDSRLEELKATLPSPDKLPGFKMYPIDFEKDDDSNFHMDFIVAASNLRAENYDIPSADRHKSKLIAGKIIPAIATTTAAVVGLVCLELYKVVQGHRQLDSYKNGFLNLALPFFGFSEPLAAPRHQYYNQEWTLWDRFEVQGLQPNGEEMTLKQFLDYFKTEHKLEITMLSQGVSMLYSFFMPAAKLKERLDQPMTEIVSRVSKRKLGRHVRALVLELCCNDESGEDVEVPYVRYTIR

Ube1 [2] = biological target: T1, Ube1; assay: Competitive inhibition of UB transfer to Ube1; type: biochemical
Procedure, shortened: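 Increasing concentrations of test peptide were incubated with 1 µM UB and reacted with Ube1 (E1). UB~E1 thioester conjugate formed in each reaction was measured by Western blot.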

[3] = substrate: CC(C)[C@H](N)C(=O)N[C@@H](Cc1c[nH]c2ccccc12)C(=O)N[C@@H](CCCNC(=N)N)C(=O)N[C@@H](Cc1ccccc1)C(=O)N[C@@H](Cc1c[nH]cn1)C(=O)NCC(=O)NCC(=O)O; assay: ATP-PPi exchange kinetics catalyzed by Ube1; type: biochemical, human; conditions: other: ATP-PPi exchange catalyzed by Ube1
[4] = substrate: CC(C)[C@H](N)C(=O)N[C@@H](CCC(N)=O)C(=O)N[C@@H](CCCNC(=N)N)C(=O)N[C@@H](Cc1ccc(O)cc1)C(=O)N[C@@H](Cc1c[nH]c2ccccc12)C(=O)NCC(=O)NCC(=O)O; assay: ATP-PPi exchange kinetics catalyzed by Ube1; type: biochemical, human; conditions: other: ATP-PPi exchange catalyzed by Ube1

**Q.** With `NS(=O)(=O)OC[C@@H]1C[C@@H](n2ccc3c(N[C@H]4CCc5ccccc54)ncnc32)C[C@@H]1O` [MLN4924] as the molecule, how does the “inhibition of Nedd8 E1” value (Nedd8 E1) read?
**A.** potent inhibitor of the Nedd8 E1

**Q.** And the anticancer activities (myeloma and lymphoma)?
**A.** promising anticancer activities

**Q.** Which results are given for VLRLRGG [P1]?
**A.** kcat/K1/2 (Ube1 [1]; ATP-PPi exchange catalyzed by Ube1): 1.28 M⁻¹ s⁻¹; saturation of Ube1 (Ube1 [1]; at a concentration as high as 500 µM in the ATP-PPi exchange reaction): could not saturate Ube1; inhibition of UB loading on E1 (Ube1 [2]; at a concentration as high as 1 mM, 1 µM UB, Western blot): cannot significantly inhibit UB loading on E1

**Q.** Which IC50 (Ube1 [2]) does the source give for VQRYWGG [P3] here?
**A.** 172 µM

**Q.** With VWRFHGG [P2] as the molecule, how does the IC50 (Ube1 [2]) read?
**A.** 266 µM

**Q.** Which IC50 (Ube1 [2]) does the source give for VYRFYGG [P4] here?
**A.** 220 µM

B1: Ube1 (Homo sapiens) (protein)
chain: T1 sequence (P22314 1-1058)
**Q.** What does the source list for B1?
**A.** kcat [3]: 0.0583 ± 0.01 s⁻¹; kcat/Km [3]: 167 M⁻¹ s⁻¹; kcat [4]: 0.162 ± 0.0233 s⁻¹; kcat/Km [4]: 383 M⁻¹ s⁻¹
